FID counter: displaces DNA intercalator in HCV helicase counter-screen; DNA fluorescent intercalator displacement, fluorescence; inhibition, % at 7.9 µM; 0.17% of 290,000 active; in the data active = inhibition above about 37%;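 also: 0% = vehicle and 100% = reference compound; higher means more ethidium bromide displaced from hairpin DNA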
UBC13 inh: blocks human UBC13 polyubiquitin chain formation | P61088 | TR-FRET | inhibition, % at 20 µM | 0.47% of 330,000 active | AID 485273; in the data active = inhibition above about 45%, passing the limit was not always enough
Apaf1 inhib: human Apaf-1 inhibition. AID 489030. inhibition, % at 20 µM. reconstituted apoptosome caspase-3 activity, DEVD-Rh110 fluorescence. 0.71% of 330,000 active; active = inhibition of at least 40% at 20 µM;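 also: plate controls were DMSO wells for no effect and DEVD-CHO caspase inhibitor wells for full effect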
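detection = Rh110 fluorescence intensity | test system = biochemical Apaf-1 apoptosome reconstitution | also added = cytochrome c and DEVD-Rh110 substrate | schedule = 30 min plus 50 min, RT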
RAD52 inh: inhibitors of human RAD52 DNA annealing. recombinant RAD52 DNA annealing, FRET fluorescence. inhibition, % at 18.7 µM. 0.46% of 360,000 active. AID 651710;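 active = every replicate showing at least 50% inhibition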
RAD54 inh: RAD54 (human) branch migration inhibition; RAD54 Holliday junction branch migration, FAM/BHQ fluorescence; inhibition, % at 10.4 µM; 0.14% of 360,000 active;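 active = mean normalized replicate activity at least 40 and at least half of replicates scoring 40 or more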;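 also: 0% = median of neutral control wells and 100% = median of positive control wells; inhibitors cause a drop in the FAM fluorescence signal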
Neddyl block: inhibitors of human cullin neddylation | TR-FRET cullin neddylation, biochemical | calls only at 25 µM | 0.58% of 360,000 active; in the data active = inhibition above about 36%
Target sequence (P61081 whole entry, looked up): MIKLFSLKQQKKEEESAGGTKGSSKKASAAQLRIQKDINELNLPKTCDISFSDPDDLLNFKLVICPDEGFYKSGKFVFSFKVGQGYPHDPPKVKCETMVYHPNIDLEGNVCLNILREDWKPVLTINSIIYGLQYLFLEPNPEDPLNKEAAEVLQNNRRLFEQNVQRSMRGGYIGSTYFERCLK
Target sequence (Q13564 whole entry, looked up): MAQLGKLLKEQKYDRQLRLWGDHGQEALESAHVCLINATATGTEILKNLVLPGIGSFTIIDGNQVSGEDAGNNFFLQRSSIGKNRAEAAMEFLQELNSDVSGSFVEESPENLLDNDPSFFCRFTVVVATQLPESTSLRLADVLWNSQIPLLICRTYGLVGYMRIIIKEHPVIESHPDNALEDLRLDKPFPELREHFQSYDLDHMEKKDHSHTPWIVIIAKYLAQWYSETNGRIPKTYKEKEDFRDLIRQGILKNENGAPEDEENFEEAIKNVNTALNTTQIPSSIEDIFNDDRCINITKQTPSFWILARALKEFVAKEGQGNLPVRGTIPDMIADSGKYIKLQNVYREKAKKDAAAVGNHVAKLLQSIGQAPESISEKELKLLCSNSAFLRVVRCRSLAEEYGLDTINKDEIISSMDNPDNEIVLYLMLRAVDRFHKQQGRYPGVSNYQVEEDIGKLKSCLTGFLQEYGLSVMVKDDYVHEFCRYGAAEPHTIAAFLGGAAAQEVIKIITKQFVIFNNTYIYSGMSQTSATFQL
* = called active by the depositor; i = inactive; . = no result shown; + = active, no number; ! = not confirmed by another sample. Shown are actives, neighbours in structure and some others; about 1.6% of the full set was active somewhere.

SMILES	FID counter	UBC13 inh	Apaf1 inhib	RAD52 inh	RAD54 inh	Neddyl block
CC(=Nc1ccc(Br)cc1)c1sc2ccccc2c1O	-2	7	0	-5	-18	.
Cc1ccc(NC2=C/C(=N/S(=O)(=O)c3cccs3)c3ccccc3C2=O)cc1C	0	.	.	8	3	i
OCC1OC(n2cnc3c(NCc4ccccc4O)ncnc32)C(O)C1O (stereo not given)	.	.	.	-3	.	+
CCOc1ccc2oc(C(=O)NCc3ccccc3CN3CCCC3)c(C)c2c1	.	26	30	-54	0	+
Cc1ccc(-n2nc3c(N4CCC(C(=O)NCc5cccc(F)c5)CC4)nnc(C)c3c2C)cc1	16	-1	22	.	-7	+
O=C(C1CCCC1)N1C[C@@H]2N[C@H](C1)C2c1ccc(/C=C/c2ccccc2)cc1 (stereo not given in full)	.	.	.	58*	.	.
Cc1cc(OCC(O)CNC(C)c2ccccc2)ccc1C(C)C (stereo not given)	41*	26	21	42	11	i
Cc1ccc(Oc2nc3ccccn3c(=O)c2/C=C(\C#N)C(=O)NC2CCS(=O)(=O)C2)c(C)c1 (stereo not given)	-36	-3	5	-72	-8	.
CCOC(=O)NNc1ccc2nonc2c1[N+](=O)[O-]	0	-82	96*	.	.	.
CCOC(=O)OC[C@@H]1[C@@H]2NC(=O)N(C)[C@@]1(COCc1ccc(OC)cc1)Oc1ccccc12	.	.	.	9	.	.
Cc1nccn1-c1c2c(c(C#N)c3nc4ccccc4n13)CCCC2	.	.	.	-30	-10	i
CN(C)CC(=O)N1CCCCN2[C@H](C1)[C@@H](c1ccc(/C=C/c3ccccc3)cc1)[C@@H]2CO	.	.	.	58*	25	.
COc1ccc(C#Cc2ccc3c(c2)[C@@H]2[C@@H](CCN2S(=O)(=O)c2cccc(OC)c2)[C@@H](CO)N3C)cc1	.	.	.	67*	5	.
CNCc1ccccc1Sc1cccc2ccccc12	14	16	-1	.	.	i
CO[C@H]1CN(C)C(=O)c2cc(NC(=O)Nc3ccc(Cl)cc3)ccc2OC[C@H](C)N(C)C[C@@H]1C	.	.	.	8	9	.
COc1ccc2c3c(n(C)c2c1)[C@@H](CO)NCC31CCN(S(=O)(=O)c2cccc(C)c2)CC1	.	.	.	54*	.	.
O=C(C[C@H]1CC[C@@H]2[C@H](COC[C@H](O)CN2C(=O)c2ccncc2)O1)NCc1ccc(-c2ccccc2)cc1	.	.	.	16	4	.
Cc1cccn2c(=O)c3cc(C(=O)NCc4ccco4)c(=N)n(C4CCCCC4)c3nc12	0	8	13	.	32	.
Cc1noc(C)c1NC(=O)N(C)C[C@@H]1Oc2c(NC(=O)c3ccncc3)cccc2C(=O)N([C@@H](C)CO)C[C@@H]1C	.	.	.	-7	5	.
Cc1cccc(-c2nc(NCCCN3CCOCC3)c3ccccc3n2)c1	53*	8	5	.	31	i
O=C(c1ccc(F)cc1)N1C[C@@H]2N[C@H](C1)C2c1ccc(/C=C/c2ccccc2)cc1 (stereo not given in full)	.	.	.	65*	.	.
O=c1[nH]c2cc3c(cc2cc1CN(CCO)S(=O)(=O)c1ccccc1)OCCO3	-12	5	-4	-4	-5	+
COc1ccc(NC(=O)Nc2ccc3c(c2)C(=O)N([C@H](C)CO)C[C@@H](C)[C@H](CN(C)Cc2ccccc2)OCCCC[C@H](C)O3)cc1	.	.	.	59*	7	.
C[C@H](CO)N1C[C@H](C)[C@@H](CN(C)Cc2ccc(Oc3ccccc3)cc2)Oc2ccc(NC(=O)CCCN(C)C)cc2CC1=O	.	.	.	57*	15	.
O=C(c1cccc(F)c1)N1CC2(C1)[C@H](c1ccccc1)[C@H](CO)N2C(=O)C1CCC1	.	.	.	-22	.	.
SMILES	FID counter	UBC13 inh	Apaf1 inhib	RAD52 inh	RAD54 inh	Neddyl block
CCN(CC)CCN(C(=O)c1ccc2c(c1)CCCC2)c1nc2ccc(F)cc2s1	-3	3	-3	-17	.	i
c1ccc2nc(-c3nc4ccccc4o3)ccc2c1	-5	3	4	.	11	+
C#CCOCCOCCOCCNc1nc(N2CCN(C(=O)CCCCCCCCCCNC(=O)[C@H](CO)n3cc(CCCSC)nn3)CC2)nc(N2CCN(C(=O)CCCCCCCCCCNC(=O)[C@H](CO)n3cc(CCCSC)nn3)CC2)n1	.	3	26	-14	4	i
C[C@@H]1CN([C@@H](C)CO)C(=O)Cc2cc(NC(=O)CCN3CCOCC3)ccc2O[C@H]1CN(C)Cc1ccc(C(=O)O)cc1	.	.	.	.	0	.
O=C1O[C@@H](c2ccccc2)[C@@H](c2ccccc2)N2[C@@H](c3ccccc3OCCO)[C@]3(C(=O)Nc4ccc(C#CC5=CCCCC5)cc43)[C@@H](C(=O)N3CCN(c4ncccn4)CC3)[C@H]12	.	.	.	-41	-3	.
CCCN(C)C[C@H]1OCCCC[C@@H](C)Oc2ccc(NC(=O)Nc3ccc(OC)cc3)cc2C(=O)N([C@@H](C)CO)C[C@H]1C	.	.	.	53*	-3	.
Cc1noc(C)c1NC(=O)N(C)C[C@H]1OCCCC[C@@H](C)Oc2ccc(NS(=O)(=O)c3ccc(Cl)cc3)cc2C(=O)N([C@@H](C)CO)C[C@@H]1C	.	.	.	-6	1	.
CC1=NN(c2ccccc2)C(=O)/C1=C/c1ccc[nH]1	-1	-35	-138	.	-13	i
Cc1csc(NC(=O)CSCC(=O)O)c1-c1nc2ccccc2s1	-16	6	5	-10	.	+
Cc1ccccc1S(=O)(=O)N1CCCCN2[C@@H](CO)[C@H](c3ccc(-c4ccccc4)cc3)[C@@H]2C1	.	.	.	71*	1	.
CCN(CC(=O)Nc1ccc2c(c1)OCCO2)C(=O)C1CC(=O)N(c2ccc(OC)cc2OC)C1 (stereo not given)	.	30	28	7	-5	i
COc1ccccc1N1CCN(CCCOc2ccc(F)cc2)CC1	16	-2	-11	.	-2	i
CNC(C)C#Cc1ccc2c(=O)c3c(OC)cccc3oc2c1 (stereo not given)	-10	16	13	.	.	.
CO[C@@H]1CN(C)C(=O)c2ccc(NC(=O)Nc3ccccc3)cc2OC[C@H](C)N(CC2CC2)C[C@@H]1C	.	.	.	9	-5	.
O=C(NC(=S)Nn1cnc2c(cnn2-c2ccccc2)c1=O)c1ccc(Oc2ccccc2)cc1	-4	-12	41*	.	-7	i
COc1ccc2oc(=O)cc(-c3cc4cccc(OC)c4o3)c2c1	-12	0	4	-6	6	i
COc1ccc2c3c(n(C)c2c1)[C@@H](CO)NCC31CN(Cc2cc(-c3ccccc3)on2)C1	.	.	.	33	.	.
O=C(C1CCCCC1)N1C[C@@H]2N[C@H](C1)C2c1ccc(-c2ccccc2F)cc1 (stereo not given in full)	.	.	.	57*!	.	.
C[C@@H]1CN([C@H](C)CO)C(=O)Cc2cc(NC(=O)CCCN(C)C)ccc2O[C@H]1CN(C)Cc1ccc(-c2ccccc2)cc1	.	.	.	73*	12	.

Compound activity deposited in PubChem BioAssay by several laboratories.
